As a reminder, the inhibition is the change of the read-out against control, counted positive when it falls.

Calls of active or inactive are those of the source. The calls are words filed in the database; no cut-off is given here.

The subject of assay [1] is Trichophyton mentagrophytes. Kind of assay: Antimicrobial activity against Trichophyton mentagrophytes at 0.4 umol/mL by broth microdilution method. It is filed as functional, organism-based. The gist of the method: (§1)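 Broth dilution in defined medium against clinical isolates of each organism.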
The test system of a further assay is Epidermophyton floccosum. Kind of assay: Antimicrobial activity against Epidermophyton floccosum at 0.4 umol/mL by broth microdilution method. It is filed as functional, organism-based. The gist of the method: as §1
In general terms: Broth dilution looks for growth in wells or tubes with falling amounts of substance.

A further assay relates to Candida albicans. Kind of assay: Antimicrobial activity against Candida albicans at 0.4 umol/mL by broth microdilution method. The format is functional, organism-based. The gist of the method:
as §1

Another assay relates to Pseudomonas aeruginosa. Kind of assay: Antimicrobial activity against Pseudomonas aeruginosa at 0.4 umol/mL by broth microdilution method. The format is functional, organism-based. A digest of the protocol: as §1
Another assay has as its system Staphylococcus aureus. Put plainly: Antimicrobial activity against Staphylococcus aureus at 0.4 umol/mL by broth microdilution method. It is filed as functional, organism-based. The gist of the method:
as §1

For the next assay, the system named is Microsporum canis. Kind of assay: Antimicrobial activity against Microsporum canis at 0.4 umol/mL by broth microdilution method. It is filed as functional, organism-based. The gist of the method:
as §1

The test system of a further assay is Human respirovirus 3. Kind of assay: Antiviral activity against Parainfluenza virus 3 infected in human KB cells assessed as inhibition of virus-induced cytopathic effect after 72 hrs relative to control. It is filed as functional, organism-based. A digest of the protocol: (§2)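 Cell monolayers (18-24 h) infected with 320 CCID50 of virus; compound added within 15 min at half-log dilutions from 1000 to 1 μg/mL. After 72 h at 37 °C, CPE and cytotoxicity scored microscopically (0-4). Virus rating = sum of (control CPE − treated CPE) over drug levels, halved at any level showing toxicity.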
In general terms: Cytopathic effects are the visible damage that an infection or toxin causes in cultured cells.

The next assay has as its system Human alphaherpesvirus 2. Put plainly: Antiviral activity against HSV2 infected in human KB cells assessed as inhibition of virus-induced cytopathic effect after 72 hrs relative to control. The format is functional, organism-based. A digest of the protocol: as §2
Assay [2] concerns Ehrlich. Put plainly: Inhibition of guanine nucleotide biosynthesis in mouse EAC assessed as [14C]hypoxanthine incorporation at 1 mM after 60 mins by TLC analysis. The format is functional. The note with it: 1 h. The gist of the method:
(§3)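 Ehrlich ascites tumor cells (about 6 × 10^6 cells/mL) preincubated 20 min at 37 °C with or without 1 mM compound. [14C]hypoxanthine (55 μCi/μmol) then added to 0.1 mM final for 60 min. Label in adenine or guanine nucleotides of the acid-soluble fraction measured by TLC; inhibition calculated against untreated cells.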

A further assay deals with Vaccinia virus. Put plainly: Antiviral activity against Vaccinia virus infected in human KB cells assessed as inhibition of virus-induced cytopathic effect after 72 hrs relative to control. The note with it: Orthopoxvirus vaccinia. The format is functional, organism-based. A digest of the protocol: as §2
For assay [3], the system named is KB. Put plainly: Antiviral activity against Adenovirus type 3 infected in human KB cells assessed as inhibition of virus-induced cytopathic effect after 72 hrs relative to control. The format is functional, cell-based. The following applies: Human adenovirus 3. The gist of the method:
as §2

The test system of assay [4] is Ehrlich. Kind of assay: Inhibition of adenine nucleotide biosynthesis in mouse EAC assessed as [14C]hypoxanthine incorporation at 1 mM after 60 mins by TLC analysis. The format is functional. The following applies: 1 h. The gist of the method: as §3
Assay [5] relates to KB. Kind of assay: Antiviral activity against Rhinovirus type 13 infected in human KB cells assessed as inhibition of virus-induced cytopathic effect after 72 hrs relative to control. The format is functional, cell-based. The note with it: Human rhinovirus A13. A digest of the protocol:
as §2

For another assay, the system named is Human alphaherpesvirus 1. Kind of assay: Antiviral activity against HSV1 infected in human KB cells assessed as inhibition of virus-induced cytopathic effect after 72 hrs relative to control. It is filed as functional, organism-based. A digest of the protocol:
as §2

The test system of assay [6] is Escherichia coli. Kind of assay: Inhibition of Escherichia coli IMP dehydrogenase assessed as ratio of compound concentration for 50% inhibition of enzyme activity to 1.7 to 3 x 10^-5 M of substrate concentration. A digest of the protocol:
(§4)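 Enzymes partially purified from Escherichia coli B. Substrate at 1.7-3.0 × 10^-5 M. Value is the ratio of inhibitor concentration giving 50% inhibition to substrate concentration.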

Assay [7] concerns Escherichia coli. Kind of assay: Inhibition of Escherichia coli adenylosuccinate synthetase assessed as ratio of compound concentration for 50% inhibition of enzyme activity to 1.7 to 3 x 10^-5 M of substrate concentration. The gist of the method:
as §4

The subject of assay [8] is Escherichia coli. Kind of assay: Antimicrobial activity against Escherichia coli at 0.0025 to 0.125 umol/mL by broth microdilution method. The format is functional, organism-based. The gist of the method:
as §1

In a further assay the test system is Influenza B virus. Kind of assay: Antiviral activity against Influenza B virus Lee infected in Swiss-Webster mouse assessed as host mean survival days at 12.5 mg/kg, po qd for 9 days. It is filed as functional, B/Lee/1940.

For `COC(=O)c1ncn([C@@H]2O[C@H](C)[C@@H](OC(C)=O)[C@H]2OC(C)=O)c1CC#N`, the outcome (in [1]; in the assay on Epidermophyton floccosum; with Candida albicans; in the assay on Pseudomonas aeruginosa; in the assay with Staphylococcus aureus; in the assay on Microsporum canis) was inactive.

With `Nc1cc2c(ncn2C2CCCCO2)c(=O)[nH]1` (stereo not drawn), the outcome (in [1]; in the assay on Epidermophyton floccosum; in the assay on Candida albicans; with Pseudomonas aeruginosa; in the assay with Staphylococcus aureus; in the assay on Microsporum canis) was inactive.

As to `CC(=O)O[C@@H]1O[C@H](C)[C@@H](OC(C)=O)[C@H]1OC(C)=O`, the outcome (in [1]; in the assay with Epidermophyton floccosum; in the assay on Candida albicans; in the assay with Pseudomonas aeruginosa; in the assay on Staphylococcus aureus; with Microsporum canis) was inactive.

Take `CC(=O)Nc1cc2[nH]cnc2c(=O)[nH]1`: the outcome (in [1]; with Epidermophyton floccosum; in the assay with Candida albicans; in the assay with Pseudomonas aeruginosa; with Staphylococcus aureus; in the assay with Microsporum canis) was inactive.

For the compound `NC(=O)c1ncn([C@@H]2O[C@H](CO)[C@@H](O)[C@H]2O)n1` [RIBAVIRIN], the outcome with Human respirovirus 3, with Human alphaherpesvirus 2, in the assay on Vaccinia virus, in the assay on KB [3], in the assay on KB [5] and in the assay with Human alphaherpesvirus 1 was Active. The figures for the inhibition at 1000 µM in the assay with Ehrlich [2] and with Ehrlich [4] were 65% and 14%, respectively.

For the compound `C1=COCCC1`, the outcome (in assay [1]; in the assay with Epidermophyton floccosum; in the assay on Candida albicans; with Pseudomonas aeruginosa; in the assay with Staphylococcus aureus; in the assay with Microsporum canis) was inactive.

Take `Nc1cc2ncn(C3CCCCO3)c2c(=O)[nH]1` (stereo not drawn): the outcome (in assay [1]; with Epidermophyton floccosum; with Human respirovirus 3; in the assay on Candida albicans; in the assay on Pseudomonas aeruginosa; in the assay on Staphylococcus aureus) was inactive. Besides, the outcome in the assay on Microsporum canis was inactive. Besides, the result with KB [5] and with Human alphaherpesvirus 1 was Active.

On to `COC(=O)c1c(CC#N)ncn1C1CCCCO1` (stereo not drawn), for which the outcome (in assay [1]; in the assay with Epidermophyton floccosum; in the assay with Candida albicans; in the assay on Pseudomonas aeruginosa; with Staphylococcus aureus; in the assay on Microsporum canis) was inactive.

As for `C[C@H]1O[C@@H](n2cnc3cc(N)[nH]c(=O)c32)[C@H](O)[C@@H]1O`, the outcome (in assay [1]; in the assay with Epidermophyton floccosum; with Candida albicans; in the assay with Pseudomonas aeruginosa; with Staphylococcus aureus; in the assay on Microsporum canis) was inactive.

With `Nc1cc2c(ncn2[C@@H]2O[C@H](COP(=O)(O)O)[C@@H](O)[C@H]2O)c(=O)[nH]1`, the result (in [1]; in the assay with Epidermophyton floccosum; in the assay on Candida albicans; with Pseudomonas aeruginosa; in the assay with Staphylococcus aureus; with Microsporum canis) was inactive. The Ratio is 0.068 with Escherichia coli [6] and 20 in the assay with Escherichia coli [7]. For the same compound, the outcome with Human respirovirus 3, in the assay on Human alphaherpesvirus 2, with Vaccinia virus, with KB [3], with KB [5] and in the assay with Human alphaherpesvirus 1 was Active. In addition, the inhibition at 1000 µM was 68% in the assay on Ehrlich [2] and 18% in the assay with Ehrlich [4].

As for `N#CCc1c(C(N)=O)ncn1C1CCCCO1` (stereo not drawn), the result (in assay [1]; in the assay with Epidermophyton floccosum; in the assay on Candida albicans; with Pseudomonas aeruginosa; in the assay with Staphylococcus aureus; in the assay on Microsporum canis) was inactive.

On to `COC(=O)c1c(CC#N)ncn1[C@@H]1O[C@H](C)[C@@H](OC(C)=O)[C@H]1OC(C)=O`, for which the result (in assay [1]; with Epidermophyton floccosum; in the assay on Candida albicans; in the assay on Pseudomonas aeruginosa; in the assay on Staphylococcus aureus; in the assay on Microsporum canis) was inactive.

On to `CC(=O)Nc1cc2c(ncn2[C@@H]2O[C@H](COC(C)=O)[C@@H](OC(C)=O)[C@H]2OC(C)=O)c(=O)[nH]1`, for which the result (in assay [1]; with Epidermophyton floccosum; in the assay on Candida albicans; with Pseudomonas aeruginosa; in the assay with Staphylococcus aureus; in the assay with Microsporum canis) was inactive.

Turning to `C[C@H]1O[C@@H](n2cnc3c(=O)[nH]c(N)cc32)[C@H](O)[C@@H]1O`, the outcome (in [1]; in the assay with Epidermophyton floccosum; in the assay on Human respirovirus 3; with Candida albicans; in the assay on KB [5]; with Pseudomonas aeruginosa) was inactive. The result in the assay with Staphylococcus aureus and in the assay on Microsporum canis was inactive. Also, in the assay on Human alphaherpesvirus 1, the outcome was Active.

Turning to `CC(=O)OC[C@H]1O[C@@H](n2cnc(C(N)=O)c2CC#N)[C@H](OC(C)=O)[C@@H]1OC(C)=O`, the outcome (in assay [1]; with Epidermophyton floccosum; in the assay with Candida albicans; in the assay on Pseudomonas aeruginosa; with Staphylococcus aureus; with Microsporum canis) was inactive.

Consider `CN(C)/C=N/c1cc2c(ncn2[C@@H]2O[C@H](CO)[C@@H](O)[C@H]2O)c(=O)[nH]1`, for which the result (in assay [1]; in the assay with Epidermophyton floccosum; in the assay with Candida albicans; with Pseudomonas aeruginosa; with Staphylococcus aureus; in the assay with Microsporum canis) was inactive.

For `Nc1cc2ncn([C@@H]3O[C@H](CO)[C@@H](O)[C@H]3O)c2c(=O)[nH]1`, in the assay with Escherichia coli [8], the outcome was Active.

In the case of `C[C@H]1O[C@@H](n2cnc(C(N)=O)c2CC#N)[C@H](O)[C@@H]1O`, the outcome (in [1]; with Epidermophyton floccosum; with Candida albicans; in the assay on Pseudomonas aeruginosa; in the assay with Staphylococcus aureus; with Microsporum canis) was inactive.

For `COC(=O)c1ncn(C2CCCCO2)c1CC#N` (stereo not drawn), the result (in assay [1]; in the assay with Epidermophyton floccosum; in the assay on Candida albicans; with Pseudomonas aeruginosa; with Staphylococcus aureus; in the assay on Microsporum canis) was inactive. The Time in the assay with Influenza B virus is greater than 0.3 days.

The values above are taken from ChEMBL document CHEMBL3244072, “Synthesis and antiviral and enzymatic studies of certain 3-deazaguanines and their imidazolecarboxamide precursors” (J Med Chem, 1978).
